Only some compounds are listed: those with a hit (about 2.5% of all), similar ones and a draw of the others.
SR-BI uptake up = activators of SR-BI mediated HDL lipid uptake | 0.096% of 320,000 active | CHO ldlA[mSR-BI] cells, DiI-HDL uptake fluorescence, 3 h; 100 = double the neutral-control signal | activation, % at 12.5 µM;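 active = mean replicate activation of at least 60% and every replicate at or above 60%; inconclusive = mean or all-replicate condition met, but not both; inactive = mean below 60% and not all replicates reaching 60%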;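 note: 0% = median plate neutral-control signal and 100% = twice that signal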
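material = CHO ldlA[mSR-BI] cells | medium = Ham's F12 with 0.5% BSA, HEPES 25 mM, pH 7.4 | reagent = fluorescent DiI-HDL, 10 µg/mL final | compound dosing = single-point compound dose | incubation = 3 h, 37 °C | measured by = bottom-read fluorescence, 550/595 nm | measure = HDL uptake via cellular fluorescence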
SMARCA2 activ = activators of SMARCA2 function | MG213 cells, MMTV-luciferase reporter, dexamethasone, overnight | activation, % at 9.1 µM | 1% of 370,000 active | AID 652017; in the data active = activation above about 7.8%;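 note: 0% = vehicle wells and 100% = reference activator wells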
SR-BI HDL uptake = inhibitors of mouse SR-BI mediated HDL lipid uptake; ldlA[mSR-BI] CHO cells, DiI-HDL uptake fluorescence, 3 h; inhibition, % at 12.5 µM; 0.96% of 320,000 active;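 active = mean replicate inhibition of at least 70% and a set share of replicates each scoring 70 or more; inconclusive = meets just one of the two criteria; inactive = fails both criteria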;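 note: 0% = median of neutral control wells and 100% = median of positive control wells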
Target sequence (Q61009 whole entry, looked up): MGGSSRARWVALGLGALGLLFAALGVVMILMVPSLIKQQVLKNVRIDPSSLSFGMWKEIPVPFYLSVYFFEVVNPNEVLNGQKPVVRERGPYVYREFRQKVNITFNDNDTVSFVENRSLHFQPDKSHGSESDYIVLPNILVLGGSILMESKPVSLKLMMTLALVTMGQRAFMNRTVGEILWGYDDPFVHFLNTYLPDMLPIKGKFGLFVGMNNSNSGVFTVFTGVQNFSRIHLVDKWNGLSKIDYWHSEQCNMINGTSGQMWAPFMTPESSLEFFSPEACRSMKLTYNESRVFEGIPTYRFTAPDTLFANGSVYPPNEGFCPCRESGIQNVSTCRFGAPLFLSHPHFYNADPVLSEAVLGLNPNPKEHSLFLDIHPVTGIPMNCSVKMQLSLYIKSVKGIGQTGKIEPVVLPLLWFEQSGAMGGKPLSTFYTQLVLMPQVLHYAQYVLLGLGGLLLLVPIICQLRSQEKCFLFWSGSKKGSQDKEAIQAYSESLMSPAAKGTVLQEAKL
H9c2 TAG inh = triacylglycerol accumulation inhibition; H9c2 cells, Nile Red lipid (TAG) fluorescence; cells loaded with 200 µM oleic acid; inhibition, % at 12.5 µM; 0.66% of 230,000 active; AID 651582;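 active = pattern-corrected inhibition of lipid staining of at least 50% with the nuclear-stain viability signal not falling by more than 50%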;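 note: 0% = DMSO wells and 100% = triacsin C control wells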
Vif inh = inhibitors of HIV Vif; 0.35% of 340,000 active; inhibition, % at 7.49 µM; HEK293T cells, Vif self-association by quenched fluorescence, imaging, 24 h; in the data active = inhibition above about 50%, passing the limit was not always enough; inconclusive = no clear call, values can overlap the other calls; inactive = below about 31%
SMARCA2 act conf = SMARCA2 activation, confirmation screen. shares compounds with SMARCA2 activ. MG213 cells, MMTV-luciferase with dexamethasone, luminescence, overnight; MG213 cells expressing E1A, Rb sequestered; DMSO wells 0%, reference activator 100%. activation, % at 9.1 µM. 30% of 3,500 active. AID 652260;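 active = activation above its plate's cutoff, the mean activation of tested wells plus 3 SD, cut at about 7.9% in these data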
VP16 Luc act = GAL4-VP16 reporter activation counter-screen. shares compounds with SMARCA2 activ. HEK293 GAL4-VP16 pG5luc reporter, luciferase luminescence; scaled: DMSO wells 0%, SAHA wells 100%. activation, % at 9.1 µM. 41% of 3,500 active. AID 686939;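 active = activation above the solvent-only control well mean plus 3 SD, averaged across control plates, cut at about 5.2% in these data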
Starred values were filed as active, the others as inactive; ? = inconclusive; / = no result given.

SMILES	SR-BI uptake up	SMARCA2 activ	SR-BI HDL uptake	H9c2 TAG inh	Vif inh	SMARCA2 act conf	VP16 Luc act
O=C1Nc2ccccc2/C1=C/c1cnc(-c2ccccc2)[nH]1	-3	18*	3	-9	2	13*	11*
COC(=O)[C@]12C[C@H](CC(=O)NCCCN3CCCC3=O)C(=O)N(Cc3ccccc3)C1=C[C@H](C(C)(C)C)O[C@@H]2C	/	4	/	/	/	/	/
CCN(CCn1cccn1)C(=O)CCc1nnc(CCCc2ccccc2)o1	34	8.7*	-34	6	3	11*	6.4*
COC(=O)C[C@@H]1CC[C@H]2[C@@H](COc3ccc(NC(=O)Nc4ccccc4)cc3C(=O)N2C)O1	/	-2	/	/	/	/	/
COC(=O)[C@]12C[C@H](CC(=O)NCCc3ccccc3OC)C(=O)N(Cc3ccccc3)C1=C[C@H](C1CCCC1)O[C@@H]2C	/	-3	/	/	/	/	/
C/C(N)=C(/C#N)C(=O)CSc1ccccc1F	19	9.0*	-19	-8	5	10*	8.8*
CCN(C(=O)COC(=O)/C(C#N)=C/c1ccc(N(C)C)cc1)C1CCS(=O)(=O)C1 (stereo not given)	0	8.3*	0	-6	?	6	4
CCn1c2ccccc2c2cc(N)ccc21	-21	0	21	/	-5	/	/
CCOc1ccc(S(=O)(=O)N2CCCCC2)cc1NC(=O)Cc1cccc(C(F)(F)F)c1	23	-1	-23	17	-7	/	/
COc1cc(CNCc2ccncc2)cc(OC)c1OC	-17	-1	17	/	2	/	/
O=C(CCCN1C(=O)S/C(=C\C=C\c2ccccc2)C1=O)Nc1ccc(C(=O)O)cc1	13	8.5*	-13	/	7	5	2
COc1ccc(N2CCN(C(=O)c3cc(=O)c4ccc(C)cc4o3)CC2)cc1	-10	12*	10	/	0	3	1
Cc1cc(C(=O)CCl)c(C)n1CCc1ccccc1	/	-2	/	/	/	/	/
Cc1occc1C(=O)N/N=C/C=C\c1ccccc1[N+](=O)[O-]	-25	8.9*	25	/	-3	-3	1
COC(=O)c1cc(=O)nc(NN=Cc2ccccc2O)s1	/	-4	/	/	/	/	/
CN1[C@H](Cc2ccccc2)COc2cccc(F)c2S1(=O)=O	/	-3	/	/	/	/	/
COc1cc(/C=C(\C#N)C(=O)N2CCOCC2)ccc1OCc1ccccc1	-10	-3	10	1	-2	/	/
CCCC(=O)Nc1ccc(-c2csc(NNC(C)=O)n2)cc1	-3	12*	3	2	10	-2	2
COC(=O)[C@]12C[C@H](CC(=O)NCc3ccc(OC)c(OC)c3)C(=O)N(CCc3ccc(OC)c(OC)c3)C1=C[C@H](C1CCCC1)O[C@@H]2C	/	-2	/	/	/	/	/
O=C1Nc2ccccc2S/C1=C/c1cccs1	0	10*	0	7	0	5	1
Oc1ccc(C2=NN(c3ccccc3)C(c3ccc(F)cc3)C2)cc1 (stereo not given)	-27	-1	27	/	16	/	/
O=C(O)c1ccccc1C(=O)NNc1cccc(Cl)n1	25	8.6*	-25	-6	12	-1	4
CCOC(=O)Cn1cncc1-c1ccc([N+](=O)[O-])cc1	24	13*	-24	1	1	6	3
COc1ccc(-c2nc(CCl)cs2)cc1	8	3	-8	-20	2	/	/
CC(=O)NNc1nc(-c2ccc(C)cc2)cs1	9	-2	-9	/	-1	/	/
SMILES	SR-BI uptake up	SMARCA2 activ	SR-BI HDL uptake	H9c2 TAG inh	Vif inh	SMARCA2 act conf	VP16 Luc act
Cc1ccc(Nc2cccccc2=O)cc1	-16	9.3*	16	14	/	7	8.4*
N#Cc1cnc2sc3ccccc3n2c1=N	28	9.5*	-28	/	17	9.2*	7.0*
COc1ccc(CN2CCC(CNC(=O)NC3CCC(C)CC3)CC2)cc1 (stereo not given)	/	-1	/	/	/	/	/
Cc1cc(C)nc(Nc2nc(-c3ccccc3)cs2)n1	-39	4	39	-2	-6	/	/
COc1ccccc1C(CC(=O)O)NS(=O)(=O)c1ccc2c(c1)N(C(C)=O)CC(C)O2 (stereo not given)	18	10*	-18	/	4	-5	-2
C[C@H](CO)N1C[C@H](C)[C@@H](CN(C)C(=O)Nc2ccccc2)OCc2cn(nn2)CCCC1=O	/	5	/	/	/	/	/
Cc1ccc(NC(=O)c2ncc(Cl)c(Cl)c2Cl)cc1C	0	8.2*	0	-8	7	4	9.5*
Cc1onc(-c2c(F)cccc2Cl)c1C(=O)NC(=S)NC1CCS(=O)(=O)C1 (stereo not given)	46	15*	-46	/	2	0	0
CC(C)C[C@@H]1COc2cc(F)ccc2S(=O)(=O)N1C	/	-2	/	/	/	/	/
Nc1nc(NCc2ccco2)nc(Nc2cccc(F)c2)c1[N+](=O)[O-]	-16	1	16	6	-7	/	/
O=C(NC(=S)Nc1ccc2c(c1)OCCO2)c1ccccc1	2	9.7*	-2	/	7	5	9.1*
Cc1occc1C(=O)N/N=C/C(Br)=C/c1ccccc1	-39	14*	39	-5	-4	8.2*	15*
COc1ccc(/C=C\C(=O)NCC(=O)N/N=C/c2ccc(O)cc2O)cc1	/	-3	/	9	-13	/	/
O=C(NCc1ccco1)C1CCCN(S(=O)(=O)c2ccccc2[N+](=O)[O-])C1 (stereo not given)	/	2	/	/	/	/	/
Cc1cc(C)nc(Sc2nc(Cl)nc(N(c3ccccc3)c3ccccc3)n2)n1	-5	8.3*	5	-14	15	9.2*	1
Cc1cc(C)cc(Cn2cc(CN3CC(N4CCCCC4)CS3(=O)=O)nn2)c1 (stereo not given)	/	8.2*	/	/	/	1	0
O=C1CC(c2ccccc2)Sc2nc3ccccc3n21 (stereo not given)	3	12*	-3	17	15	8.8*	8.6*
N#Cc1ccc(CSc2nnc(-c3ccccn3)n2-c2ccccc2)cc1	13	-3	-13	6	4	/	/
O=C1C(Cl)=C(N2CCC(C(=O)O)CC2)C(=O)c2ccccc21	/	/	/	6	2	/	/
Cc1ccc(CNC(=O)Nc2ccccc2)cc1	8	8.7*	-8	-37	12	5	11*
O=C(O)c1ccc(/C=N/Nc2ccc(F)cc2F)cc1	-4	11*	4	-3	-12	6	5
Cc1cc2cc(C#N)c(N3CCN(S(C)(=O)=O)CC3)nc2cc1C	14	9.1*	-14	/	-2	2	2
CCc1cc(C(=O)O)c(NC(=O)/C=C/c2ccc(OC)cc2)s1	-6	13*	6	10	0	1	6.1*
CC1CCC2(CC1)NC(=O)N(CC(=O)Nc1ccc3c(c1)OCCO3)C2=O (stereo not given)	9	12*	-9	-8	-1	10*	3

Assay outcomes: PubChem BioAssay, several laboratories
